From ChEMBL document CHEMBL1154887, “Pycnanthulignenes A-D, antimicrobial cyclolignene derivatives from the roots of Pycnanthus angolensis” (2010)
Converted amounts (≈) assume the structure as drawn.

Key:
Citrobacter freundii [1] = experiment: Antibacterial activity against chloramphenicol-resistant Citrobacter freundii LMP 802 after 30 mins by microbroth dilution method; type: functional
Procedure, shortened: (§1)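 Microbroth dilution MIC, done in three independent repeats. After incubation, 0.2 mg/mL p-iodonitrotetrazolium chloride was added and plates were held at 37 °C for 30 min. Viable cells reduce the yellow dye to pink.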

Shigella dysenteriae [2] = experiment: Antibacterial activity against beta lactamase positive Shigella dysenteriae LMP 606 after 30 mins by microbroth dilution method; type: functional; procedure, shortened: as §1
Staphylococcus aureus [3] = experiment: Antibacterial activity against methicillin-resistant Staphylococcus aureus LMP 805 after 30 mins by microbroth dilution method; type: functional; procedure, shortened: as §1
Pseudomonas aeruginosa [4] = experiment: Antibacterial activity against beta carbenicillin resistant Pseudomonas aeruginosa LMP 804 after 30 mins by microbroth dilution method; type: functional; procedure, shortened: as §1
Candida albicans [5] = experiment: Antifungal activity against Candida albicans LMP 709U […] by microbroth dilution method; type: functional
Procedure, shortened: (§2)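 Microbroth dilution, run three times. After incubation, 0.2 mg/mL p-iodonitrotetrazolium chloride was added and plates were held 30 min at 37 °C. Viable cells reduce the yellow dye to pink. MIC is the lowest concentration that prevented the colour change and gave complete growth inhibition.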

Escherichia coli [6] = experiment: Antibacterial activity against beta lactamase positive Escherichia coli LMP 701 after 30 mins by microbroth dilution method; type: functional; procedure, shortened: as §2
Escherichia coli [7] = experiment: Antibacterial activity against beta lactamase positive Escherichia coli LMP 701 after 24 hrs by microbroth dilution method; type: functional
Procedure, shortened: (§3)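 Minimal microbicidal concentration taken after the microbroth dilution MIC assay. MMC is the lowest concentration giving no growth after subculture.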

Candida albicans [8] = experiment: Antifungal activity against Candida albicans LMP 709U after 24 hrs by microbroth dilution method; type: functional; procedure, shortened: as §3
Microsporum audouinii [9] = experiment: Antifungal activity against Microsporum audouinii LMP 725D after 24 hrs by microbroth dilution method; type: functional; procedure, shortened: as §3
Microsporum audouinii [10] = experiment: Antifungal activity against Microsporum audouinii LMP 725D after 30 mins by microbroth dilution method; type: functional; procedure, shortened: as §2
Klebsiella pneumoniae [11] = experiment: Antibacterial activity against beta ampicillin resistant Klebsiella pneumoniae LMP 803 after 30 mins by microbroth dilution method; type: functional; procedure, shortened: as §1
Salmonella enterica [12] = experiment: Antibacterial activity against chloramphenicol-resistant Salmonella typhi LMP 706 after 30 mins by microbroth dilution method; type: functional, Salmonella enterica subsp. enterica serovar Typhi; procedure, shortened: as §1
Klebsiella pneumoniae [13] = experiment: Antibacterial activity against beta ampicillin resistant Klebsiella pneumoniae LMP 803 after 24 hrs by microbroth dilution method; type: functional
Procedure, shortened: (§4)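 For MMC, wells with no colour change after the INT step of the microbroth dilution assay were subcultured onto MHA agar and incubated at 37 °C for 24 h. MMC is the lowest concentration giving no growth after subculture. The assay was repeated three times.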

Shigella dysenteriae [14] = experiment: Antibacterial activity against beta lactamase positive Shigella dysenteriae LMP 606 after 24 hrs by microbroth dilution method; type: functional; procedure, shortened: as §4
Staphylococcus aureus [15] = experiment: Antibacterial activity against methicillin-resistant Staphylococcus aureus LMP 805 after 24 hrs by microbroth dilution method; type: functional; procedure, shortened: as §4
Pseudomonas aeruginosa [16] = experiment: Antibacterial activity against beta carbenicillin resistant Pseudomonas aeruginosa LMP 804 after 24 hrs by microbroth dilution method; type: functional; procedure, shortened: as §4
Salmonella enterica [17] = experiment: Antibacterial activity against chloramphenicol-resistant Salmonella typhi LMP 706 after 24 hrs by microbroth dilution method; type: functional, Salmonella enterica subsp. enterica serovar Typhi; procedure, shortened: as §4
Citrobacter freundii [18] = experiment: Antibacterial activity against chloramphenicol-resistant Citrobacter freundii LMP 802 after 24 hrs by microbroth dilution method; type: functional; procedure, shortened: as §4
[19] = Salmonella enterica subsp. enterica serovar Typhi

Molecule | MIC (Citrobacter freundii [1]; LMP 802, 0.5 h) [µg/mL] | MIC (Shigella dysenteriae [2]; LMP 606, 0.5 h) [µg/mL] | MIC (Staphylococcus aureus [3]; LMP 805, 0.5 h) [µg/mL] | MIC (Pseudomonas aeruginosa [4]; LMP 804, 0.5 h) [µg/mL] | MIC (Candida albicans [5]) [µg/mL] | MIC (Escherichia coli [6]; LMP 701, 0.5 h) [µg/mL] | MMC (Escherichia coli [7]) [µg/mL] | MMC (Candida albicans [8]) [µg/mL] | MMC (Microsporum audouinii [9]) [µg/mL] | MIC (Microsporum audouinii [10]; 0.5 h) [µg/mL] | MIC (Klebsiella pneumoniae [11]; LMP 803, 0.5 h) [µg/mL] | MIC (Salmonella enterica [12]; LMP 706, 0.5 h) [µg/mL] | MMC (Klebsiella pneumoniae [13]) [µg/mL] | MMC (Shigella dysenteriae [14]) [µg/mL] | MMC (Staphylococcus aureus [15]) [µg/mL] | MMC (Pseudomonas aeruginosa [16]) [µg/mL] | MMC (Citrobacter freundii [18]) [µg/mL] | further results
COc1cc2c(cc1OC)[C@H](c1ccc(O)cc1)[C@@H](C)C(C)=C2 [PYCNANTHULIGNENE A] | 39.1 (≈ 126 µM) | 39.1 (≈ 126 µM) | 9.76 (≈ 31.4 µM) | 78.1 (≈ 252 µM) | 19.5 (≈ 62.9 µM) | 19.5 (≈ 62.8 µM) | 39.1 | 39.06 | 78.12 | 39.1 (≈ 126 µM) | 78.1 (≈ 252 µM) | 19.5 (≈ 62.9 µM) | >78.12 | 78.1 | 19.53 | >78.12 | – | –
COc1ccc(-c2c(C)c(C)cc3cc4c(cc23)OCO4)cc1 [PYCNANTHULIGNENE C] | 39.1 (≈ 127 µM) | 39.1 (≈ 128 µM) | 19.5 (≈ 63.7 µM) | > 78.1 | 19.5 (≈ 63.7 µM) | 19.5 (≈ 63.7 µM) | 78.1 | 39.06 | 78.1 | 39.1 (≈ 127 µM) | 78.1 (≈ 255 µM) | 39.1 (≈ 127 µM) | >78.1 | >78.1 | 39.1 | >78.12 | 78.12 | MMC (Salmonella enterica [17]): 78.12 µg/mL
GENTAMICIN | – | – | – | – | – | – | – | – | – | – | – | – | – | – | – | – | – | MIC (Citrobacter freundii [1]): 4.88 µg/mL; MIC (Shigella dysenteriae [2]): 4.88 µg/mL; MIC (Staphylococcus aureus [3]): 4.88 µg/mL; MIC (Pseudomonas aeruginosa [4]): > 9.76 µg/mL; MIC (Escherichia coli [6]): 4.88 µg/mL; MIC (Microsporum audouinii [10]): 4.88 µg/mL; MIC (Klebsiella pneumoniae [11]): 19.5 µg/mL; MIC (Salmonella enterica [12]; [19]): 9.76 µg/mL
NYSTATIN | – | – | – | – | – | – | 9.8 | 9.8 | 9.8 | – | – | – | 19.5 | 9.8 | – | 19.5 | 9.8 | MMC (Salmonella enterica [17]; [19]): 19.5 µg/mL
